Test results taken from ChEMBL document CHEMBL1133660, “A potential melanoma tracer: synthesis, radiolabeling, and biodistribution in mice of a new nitridotechnetium bis(aminothiol) derivative pharmacomodulated by a N-(diethylaminoethyl)benzamide” (J Med Chem, 2000).

Key:
[1] = (§1) Partition coefficient (logP); assay type: physicochemical; conditions: octanol/water
How it was run: (§2)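 Partition between octanol and pH 7.4 Tris buffer, reported as log P.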

[2] = as §1; assay type: physicochemical; conditions: octanol/water; how it was run: as §2; remark: listed apart in the source
[3] = Tumor / liver ratio observed after 6 hours of injection; assay type: ADME
[4] = Tumor / liver ratio observed after 24 hours of injection; assay type: ADME, tissue-based
[5] = Tumor / liver ratio observed after 3 hours of injection; assay type: ADME, tissue-based
Mus musculus [6] = species on record: Mus musculus; test: Tissue biodistribution of the syn isomer in the B16 murine melanoma tumor in mice at 24 hours; assay type: ADME, organism-based; conditions: in vivo
How it was run: (§3)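 Male C57BL/6 J1 co mice given 5 × 10^5 viable B16 melanoma cells subcutaneously; tumors palpable after 10 days. 0.74 MBq 99mTc-labeled complex injected iv via tail vein. n = 3 per time point; sacrifice by exsanguination at 5 min, 15 min, 1, 3, 6 and 24 h. Tissues weighed and γ-counted; results as % injected dose/gram of tissue.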

Mus musculus [7] = species on record: Mus musculus; test: Tissue biodistribution of the syn isomer in the B16 murine melanoma tumor in mice at 6 hours; assay type: ADME, organism-based; conditions: in vivo; how it was run: as §3
Mus musculus [8] = species on record: Mus musculus; test: Tissue biodistribution of the syn isomer in the B16 murine melanoma tumor in mice at 1 hour; assay type: ADME, organism-based; conditions: in vivo; how it was run: as §3
Mus musculus [9] = species on record: Mus musculus; test: Tissue biodistribution of the syn isomer in the B16 murine melanoma tumor in mice at 3 hours; assay type: ADME, organism-based; conditions: in vivo; how it was run: as §3
[10] = Tumor / liver ratio observed after 1 hour of injection; assay type: ADME, tissue-based

logP [1] | logP [2] | Tumor/liver ratio [3] | Tumor/liver ratio [4] | Tumor/liver ratio [5] | ID/g (Mus musculus [6]) | ID/g (Mus musculus [7]) | ID/g (Mus musculus [8]) | ID/g (Mus musculus [9]) | Tumor/liver ratio [10] | Compound
-0.3 | -0.45 | – | – | – | – | – | – | – | – | CCN(CC)CCNC(=O)c1ccc(COCC(CNCC(C)(C)S)NCC(C)(C)S)cc1 (stereo not drawn)
– | – | 3.71 | 4.94 | 1.05 | 0.79% | 3.53% | 6.75% | 3.85% | 1.12 | CCN(CC)CCNC(=O)c1ccc([125I])cc1
– | – | 0.1 | 0.06 | 0.1 | 0.04% | 0.11% | 0.75% | 0.2% | 0.18 | (TcN-BAT)nitridotechnetium complex of bis(aminoethanethiol)
